Source: ChEMBL document CHEMBL1123534, “Synthesis and renal vasodilator activity of 2-chlorodopamine and N-substituted derivatives” (1986)

Columns and labels:
Canis familiaris [1] = assay: Compound was tested for the renal vasodilatory activity in anesthetized dog.; type: functional, Canis lupus familiaris; parameters: unit not given here
Outline: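 Dogs anesthetized and α-blocked with phenoxybenzamine, with saline infused iv during blockade. Four ascending bolus doses (3-10000 nmol) given into the renal artery in 0.2 mL isotonic saline, one test compound per dog. Maximal rise in renal blood flow was taken as % of each dog's response to 100 nmol dopamine. ED30 is the dose raising flow by 30%.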

Canis familiaris [2] = assay: Effect of compound on the renal blood flow (RBF) in alpha-blocked anesthetized dogs at a dose of 100 nmol after SCH 23390.; type: functional, Canis lupus familiaris, Kidney
Outline: (§1)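 Phenoxybenzamine α-blocked anesthetized dogs, N=4-5/group (dopamine N=18). Doses given as renal-artery boluses; Δ renal blood flow in mL/min, mean ± SEM. SCH 23390 infused at 0.5 µg/kg/min iv, with doses repeated 5 min after infusion onset. After ≥1.5 h recovery, propranolol was given at 0.5 mg/kg ia over 15 min. The combined condition repeated SCH 23390 infusion with propranolol present.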

Canis familiaris [3] = assay: Effect of compound on the renal blood flow (RBF) in alpha-blocked anesthetized dogs at a dose of 100 nmol after propranolol; type: functional, Canis lupus familiaris, Kidney; outline: as §1
Canis familiaris [4] = assay: Effect of compound on the renal blood flow (RBF) in alpha-blocked anesthetized dogs at a dose of 1000 nmol after propranolol; type: functional, Canis lupus familiaris, Kidney; outline: as §1
Canis familiaris [5] = assay: Effect of compound on the renal blood flow (RBF) in alpha-blocked anesthetized dogs at a dose of 1000 nmol after SCH 23390.; type: functional, Canis lupus familiaris, Kidney; outline: as §1
Canis familiaris [6] = assay: Effect of compound on the renal blood flow (RBF) in alpha-blocked anesthetized dogs at a dose of 1000 nmol after SCH 23390+propranolol; type: functional, Canis lupus familiaris, Kidney; outline: as §1
Canis familiaris [7] = assay: Effect of compound on the renal blood flow (RBF) in alpha-blocked anesthetized dogs at a dose of 300 nmol after SCH 23390+propranolol; type: functional, Canis lupus familiaris, Kidney; outline: as §1
Canis familiaris [8] = assay: Effect of compound on the renal blood flow (RBF) in alpha-blocked anesthetized dogs at a dose of 300 nmol after SCH 23390.; type: functional, Canis lupus familiaris, Kidney; outline: as §1
Canis familiaris [9] = assay: Effect of compound on the renal blood flow (RBF) in alpha-blocked anesthetized dogs at a dose of 300 nmol after propranolol; type: functional, Canis lupus familiaris, Kidney; outline: as §1
Canis familiaris [10] = assay: Effect of compound on the renal blood flow (RBF) in alpha-blocked anesthetized dogs at a dose of 3000 nmol after propranolol; type: functional, Canis lupus familiaris, Kidney; outline: as §1
Canis familiaris [11] = assay: Effect of compound on the renal blood flow (RBF) in alpha-blocked anesthetized dogs at a dose of 3000 nmol after SCH 23390+propranolol; type: functional, Canis lupus familiaris, Kidney; outline: as §1
Canis familiaris [12] = assay: Effect of compound on the renal blood flow (RBF) in alpha-blocked anesthetized dogs at a dose of 10000 nmol after SCH 23390+propranolol; type: functional, Canis lupus familiaris, Kidney; outline: as §1
Canis familiaris [13] = assay: Effect of compound on the renal blood flow (RBF) in alpha-blocked anesthetized dogs at a dose of 10000 nmol after SCH 23390.; type: functional, Canis lupus familiaris, Kidney; outline: as §1
Canis familiaris [14] = assay: Effect of compound on the renal blood flow (RBF) in alpha-blocked anesthetized dogs at a dose of 10000 nmol after propranolol; type: functional, Canis lupus familiaris, Kidney; outline: as §1
Canis familiaris [15] = assay: Effect of compound on the renal blood flow (RBF) in alpha-blocked anesthetized dogs at a dose of 3000 nmol after SCH 23390.; type: functional, Canis lupus familiaris, Kidney; outline: as §1
Canis familiaris [16] = assay: Effect of compound on the renal blood flow (RBF) in alpha-blocked anesthetized dogs at a dose of 100 nmol after SCH 23390+propranolol; type: functional, Canis lupus familiaris, Kidney; outline: as §1

Row | Structure (SMILES) | ED30 (Canis familiaris [1]) | RBF (Canis familiaris [2]) | RBF (Canis familiaris [3]) | RBF (Canis familiaris [8]) | RBF (Canis familiaris [9]) | further results
1 | Cl.NCCc1ccc(O)c(O)c1Cl | 13.5 | 4 mL/min | 43 mL/min | – | – | –
2 | CCNCCc1ccc(O)c(O)c1Cl.Cl | 67.4 | – | – | 22 mL/min | 25 mL/min | RBF (Canis familiaris [4]): 40 mL/min; RBF (Canis familiaris [5]): 32 mL/min; RBF (Canis familiaris [6]): 2 mL/min; RBF (Canis familiaris [7]): 2 mL/min
3 | CCCNCCc1ccc(O)c(O)c1Cl.Cl | 2166 | – | – | – | – | RBF (Canis familiaris [10]): 11 mL/min; RBF (Canis familiaris [11]): 2 mL/min; RBF (Canis familiaris [12]): 5 mL/min; RBF (Canis familiaris [13]): 17 mL/min; RBF (Canis familiaris [14]): 17 mL/min; RBF (Canis familiaris [15]): 11 mL/min
4 | CNCCc1ccc(O)c(O)c1Cl.Cl | 11.5 | 8 mL/min | 34 mL/min | 15 mL/min | 49 mL/min | –
5 | NCCc1ccc(O)c(O)c1 [DOPAMINE] | – | 15 mL/min | 69 mL/min | – | – | RBF (Canis familiaris [16]): 14 mL/min
